Source: PubChem BioAssay (several laboratories)
This is a sample that favours compounds with a hit; in the whole collection about 1.8% have one here.
697 NFkB inh: inhibitors of the PMA/ionomycin-induced NF-kB reporter in 697 B cells. AID 435022. 0.33% of 330,000 active. inhibition, % at 4 µM. 697 B-cell NF-kB luciferase reporter, 16 h; in the data active = inhibition above about 35%
NR2E3 ag-1: human photoreceptor-specific nuclear receptor agonism | Q9Y5X4 | CHO-S Gal4-NCOR/VP16-NR2E3 two-hybrid, luciferase | inhibition of corepressor binding, % at 3.98 µM | 0.35% of 360,000 active;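 active = inhibition above the mean of all tested compounds plus 3 SD, cut at about 70% in these data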;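 note: 0% = DMSO with NR2E3 transfected cells and 100% = cells lacking NR2E3 construct; higher means lower luciferase signal from less NR2E3 corepressor binding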
Target sequence (Q9Y5X4 whole entry, looked up, the tested form may be a part): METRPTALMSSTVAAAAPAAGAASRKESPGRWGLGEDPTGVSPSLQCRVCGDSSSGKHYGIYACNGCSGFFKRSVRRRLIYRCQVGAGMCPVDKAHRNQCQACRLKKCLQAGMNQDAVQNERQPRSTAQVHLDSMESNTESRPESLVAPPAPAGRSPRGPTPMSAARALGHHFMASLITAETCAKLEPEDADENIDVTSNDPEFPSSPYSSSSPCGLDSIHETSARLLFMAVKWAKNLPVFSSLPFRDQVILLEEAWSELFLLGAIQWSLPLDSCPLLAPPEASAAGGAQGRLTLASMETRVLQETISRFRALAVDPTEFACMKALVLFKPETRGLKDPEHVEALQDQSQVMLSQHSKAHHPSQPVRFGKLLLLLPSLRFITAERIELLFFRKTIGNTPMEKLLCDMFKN
Gli-Sufu antag: Gli-Sufu pathway antagonism; Sufu-KO-LIGHT fibroblasts, Gli luciferase reporter luminescence; 0.74% of 340,000 active; inhibition, % at 5 µM;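 active = inhibition above about 55%, limit read from the data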;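 note: 0% = DMSO-treated cells and 100% = wells with medium but no cells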
GalR3 antag: human GalR3 antagonism; O60755; HEK293 GalR3-CNG cAMP membrane potential fluorescence; galR3 body fused to GalR1 C-terminus; AID 651719; inhibition, % at 3 µM; 0.44% of 360,000 active;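 active = inhibition above the screen-wide average plus 3 SD, cut at about 13% in these data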;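 note: forskolin and galanin both at EC90 stimulate the cells; cAMP rise reported by CNG channel membrane potential dye signal; 0% = forskolin plus galanin with DMSO and 100% = forskolin alone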
Target sequence (O60755 1-299 limits assumed): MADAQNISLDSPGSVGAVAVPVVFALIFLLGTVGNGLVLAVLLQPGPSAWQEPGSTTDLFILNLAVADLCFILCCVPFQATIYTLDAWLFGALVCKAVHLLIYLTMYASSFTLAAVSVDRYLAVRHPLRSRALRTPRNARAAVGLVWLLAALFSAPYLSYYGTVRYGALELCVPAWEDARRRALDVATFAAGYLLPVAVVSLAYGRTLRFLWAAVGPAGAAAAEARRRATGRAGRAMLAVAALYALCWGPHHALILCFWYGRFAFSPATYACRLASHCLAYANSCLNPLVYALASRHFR
NR2E3 ag-2: activates human photoreceptor nuclear receptor NR2E3. Q9Y5X4. GST-NR2E3/biotin-RetCOR TR-FRET, 1536-well. inhibition of corepressor binding, % at 4.78 µM. 0.12% of 320,000 active. AID 2300;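 active = percent inhibition above the cutoff of mean plus 3 SD of all tested compounds, set per screening campaign, cut at about 20% in these data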;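 note: 0% = DMSO wells and 100% = biotin wells as full block of FRET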
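Material: NR2E3–RetCOR corepressor complex | Quantity: 1.35 nM GST-tagged NR2E3 final | Schedule: 5 h at 4 °C | Replication: Singlicate compound wells | Reagent: RetCOR corepressor, biotinylated, 7 nM | Controls: Biotin wells as high control, 0.6% DMSO wells as low control | Signal: TR-FRET, Eu(K)-anti-GST donor, streptavidin-D2 acceptor, ex 340, em 617/671 nm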
Jurkat NFkB inh: inhibitors of the PMA/ionomycin-induced NF-kB reporter in Jurkat cells. inhibition, % at 4 µM. AID 435003. 0.53% of 330,000 active. PMA/ionomycin-induced NF-kB luciferase reporter, luminescence; in the data active = inhibition above about 50%
Gli antag conf: Gli-SUFU antagonism confirmation, single concentration; inhibition, % at 5 µM; 40% of 2,500 active; shares compounds with Gli-Sufu antag; Sufu-KO-LIGHT cells, Gli luciferase reporter, luminescence;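 active = mean inhibition at 5 µM reaching about 45%, limit read from the data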;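 note: plate controls were DMSO-treated cells for no effect and wells lacking cells for full effect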
Gli cytotox: counter-screen for Gli-SUFU antagonists: cytotoxicity; shares compounds with Gli-Sufu antag; Sufu-KO-LIGHT cells cytotoxicity, ATP luminescence; cytotoxicity, % at 5 µM; 32% of 2,500 active; AID 651994;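 active = mean cytotoxicity at 5 µM above about 25%, limit read from the data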;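 note: cells exposed to compound overnight for roughly 16 to 18 hours; plate controls were DMSO wells with cells for no effect and medium without cells for full effect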
Wnt3a counter: Wnt3a reporter inhibition counter-screen; shares compounds with Gli-Sufu antag; Wnt-LIGHT cells, Wnt3a-driven luciferase reporter, luminescence; inhibition, % at 6.25 µM; 20% of 2,500 active;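 active = mean inhibition above about 25%, limit read from the data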
* hit, by the source's call; x = no result shown.

SMILES	697 NFkB inh	NR2E3 ag-1	Gli-Sufu antag	GalR3 antag	NR2E3 ag-2	Jurkat NFkB inh	Gli antag conf	Gli cytotox	Wnt3a counter
COc1cc(C2C(C#N)=C(N)Oc3cc(O)ccc32)cc2c1OCO2 (stereo not drawn)	9.0	4.5	6.8	-8.1	-1.0	15.0	x	x	x
COc1ccccc1NS(=O)(=O)c1ccc2c(c1)CCN2C(=O)CCC(=O)O	0.4	-15.1	54.5	-13.2	-0.5	-5.4	17.1	7.1	3.2
Cc1ccc(CN2CCC=CS2(=O)=O)cc1	x	x	x	-4.6	x	x	x	x	x
CCn1nnc(NC(=O)C(c2ccccc2)c2ccccc2)n1	6.0	15.9	59.1*	2.5	-1.9	0.1	18.8	13.1	-6.5
CCOc1ccc(-n2nc3ccc(N)cc3n2)cc1	-71.9	-73.2	9.6	-7.2	x	-55.7	x	x	x
O=C(NCCC1CCCCN1S(=O)(=O)c1ccc(F)cc1)C(=O)NCc1ccncc1 (stereo not drawn)	22.9	15.8	16.0	1.4	1.4	12.3	x	x	x
O=C(c1cc2ccccc2cc1O)N1CCN(c2cccc(Cl)c2)CC1	0.7	-34.0	-6.1	-3.2	3.5	1.8	x	x	x
COc1cccc(/C=N/NC(=O)c2ccc3nc[nH]c3c2)c1O	29.9	-7.1	-2.0	-2.7	-1.0	-2.1	x	x	x
CCOc1ccc(CC(=O)Nc2cccc(-c3ccc4nnc(C)n4n3)c2)cc1	9.4	10.4	8.8	-4.6	-0.7	5.3	x	x	x
Cc1ccc(CC2SC(=Nc3ccccc3)N(c3ccccc3)C2=O)cc1 (stereo not drawn)	9.5	-3.7	57.9*	-0.9	-2.8	-1.5	18.9	8.9	-13.1
CC(C)c1ccc(NC(=O)N2CCOCC2)cc1	-35.1	-45.2	60.0*	-2.9	0.3	-51.3	-10.5	3.9	-54.9
CCOc1cccc(C=NNc2nc(=O)cc(C(=O)OC)s2)c1O	x	x	x	-8.6	x	x	x	x	x
COC(=O)C1=C(C)N(Cc2ccc(C(F)(F)F)cc2)C(=NCc2cc(OC)c(OC)c(OC)c2)NC1c1cccc(Cl)c1 (stereo not drawn)	x	x	x	-6.9	x	x	x	x	x
CC(=O)O[C@@H]1C=C[C@@H](C#Cc2ccc(C(C)(C)C)cc2)O[C@@H]1COC(=O)NCc1ccccc1	x	x	x	-2.9	x	x	x	x	x
COc1cccc(-c2[nH]nc3c2C(c2ccoc2)C(C#N)=C(N)O3)c1 (stereo not drawn)	-0.6	17.7	3.0	7.0	-2.0	7.8	x	x	x
Cc1ccc(NC(=O)c2cnccn2)c(C)c1	-19.0	-13.2	-6.5	-10.6	0.8	-14.5	x	x	x
COc1cccc(-c2cc(C(F)(F)F)n3nc(N)nc3n2)c1	6.4	-1.9	77.5*	0.3	2.1	-3.2	28.9	12.3	-14.7
O=C(c1ccc(CS(=O)Cc2ccc(Cl)cc2)o1)N1CCN(c2cccc(Cl)c2)CC1 (stereo not drawn)	-11.5	29.3	-4.2	-7.1	2.3	21.1	x	x	x
O=C(O)CN1C(=O)/C(=C2\C(=O)N(Cc3ccccc3Cl)c3ccccc32)SC1=S	x	0.9	57.4*	-6.2	1.6	x	11.1	6.6	20.2
C[C@@H]1COC(=O)[C@H](NC(=O)OCC2c3ccccc3-c3ccccc32)C/C=C\C[C@@H](CC(=O)N(CCO)Cc2ccccc2)C(=O)N1	7.7	8.8	55.4*	x	x	4.6	48.2*	29.5*	-14.5
c1ccc(-c2c[n+]3c(n2-c2ccccc2)CCC3)cc1	-14.1	9.6	59.8*	-3.5	0.2	9.4	68.5*	18.9	17.1
Cc1ccc(N(CC(=O)NC2CCCCC2)S(=O)(=O)c2c(C)noc2C)cc1	0.7	8.3	50.2	-5.7	2.8	-4.2	14.2	17.5	-35.4
CCC(CO)Oc1cc(NCc2ccc(O)cc2)c2ncn(C(C)C)c2c1 (stereo not drawn)	15.7	4.5	0.9	-3.9	x	4.5	x	x	x
Cc1nnsc1-c1nc2ccccc2n1C(CCc1ccccc1)c1nc2ccccc2[nH]1 (stereo not drawn)	x	x	x	-8.9	x	x	x	x	x
CC1NC(=O)c2ccccc2-n2c1nc1ccc(F)cc1c2=O (stereo not drawn)	x	-18.5	x	-2.8	x	x	x	x	x
SMILES	697 NFkB inh	NR2E3 ag-1	Gli-Sufu antag	GalR3 antag	NR2E3 ag-2	Jurkat NFkB inh	Gli antag conf	Gli cytotox	Wnt3a counter
O=C(c1cnn2c(C(F)(F)F)cc(-c3ccccc3)nc12)N1CCCCC1c1cccnc1 (stereo not drawn)	16.9	0.4	9.9	-3.4	3.5	9.0	x	x	x
CC(=O)c1cccc(Nc2nc(-c3cccnc3)cs2)c1	-81.3	-68.2	-76.5	-7.3	x	-111.0	x	x	x
C[C@H](CO)N1C[C@H](C)[C@H](CN(C)Cc2cccc(F)c2)Oc2ncc(C3=CCCC3)cc2C1=O	x	x	x	-3.8	x	x	x	x	x
Cc1ccccc1NC(=O)Cc1c[nH]c2ccccc12	14.0	-6.6	55.2*	-11.0	3.4	-4.2	18.4	18.0	-36.6
FC(F)(F)c1cccc(Sc2cc(C(F)(F)F)nc(-c3ccccn3)n2)c1	-23.7	-2.7	14.8	-3.2	0.3	12.8	x	x	x
CCCN1C(=O)c2[nH]nc(-c3ccccc3)c2C1c1ccc(Br)cc1 (stereo not drawn)	x	x	x	-6.1	x	x	x	x	x
Cc1ccc(C(=O)NC2CCN(Cc3ccccc3)CC2)cc1S(=O)(=O)N1CCOCC1	-39.9	-11.4	61.4*	-4.8	-2.9	23.5	17.9	18.6	4.0
COc1ccc(-c2c[n+](CC(=O)OC3CC(C)CCC3C(C)C)c3n2CCC3)cc1 (stereo not drawn)	5.5	-11.4	89.8*	-0.1	-0.6	16.1	89.5*	26.0*	19.9
C[C@H]1NS(=O)(=O)c2cccc(Cl)c2O[C@@H]1c1ccccc1	x	x	x	-6.1	x	x	x	x	x
Cc1ccc2nc(-c3ccc(N)cc3)sc2c1	-213.3	-129.9	-80.0	4.5	1.8	-85.2	x	x	x
COc1ccc2c(c1)c(CC(=O)OCC(N)=O)c(C)n2C(=O)c1ccc(Cl)cc1	6.4	-1.0	64.5*	-7.1	0.7	6.7	12.1	-3.3	-6.8
CCn1cc[n+](C)c1P(c1ccccc1)c1ccccc1	13.3	-0.8	50.6	-2.9	0.4	8.3	55.2*	13.0	23.2
COc1ccc(Cn2c(C)nc3ccc([N+](=O)[O-])cc3c2=O)cc1	3.5	2.5	60.9*	-9.8	7.1	4.8	32.5	23.9	-11.5
CCOC(=O)N1CCC(N(CCOC)C(=O)Nc2ccc(CC)cc2)CC1	-3.0	-8.3	0.0	-4.1	1.4	-1.3	x	x	x
Cc1ccc(S(=O)(=O)N(Cc2ccccc2)c2ccccc2C(=O)NCc2ccco2)cc1	6.9	-6.5	96.3*	-8.3	0.0	-12.2	22.9	22.2	4.5
COc1ccc(C(=O)NC2CC3CCCC(C2)N3Cc2ccccc2)cc1OC (stereo not drawn)	0.8	-7.6	57.3*	-9.2	-0.7	2.1	10.9	-4.5	-29.0
CC(=O)Nc1ccc(S(=O)(=O)N2C3CCCC2CC(NC(=O)C2CCCCC2)C3)cc1 (stereo not drawn)	-20.1	-15.3	94.8*	0.6	3.1	-4.0	14.6	4.2	-37.8
CN1CCCCC(NC(=O)c2ccccn2)C1=O (stereo not drawn)	x	x	x	-6.9	x	x	x	x	x
